# Runt-CBFb FRET = Runt domain-CBFb interaction inhibition. Cerulean-Runt/Venus-CBFb FRET ratio 530/480, 1 h. inhibition, % at 20 µM. 220,000 tested, 0.46% active;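 active means inhibition over about 50% at 20 µM in the single-dose screen, limit read from the data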;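 further: 0% = DMSO wells and 100% = excess unlabeled CBFb competitor control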
# Target sequence (Q01196 whole entry, looked up, the tested form may be a part): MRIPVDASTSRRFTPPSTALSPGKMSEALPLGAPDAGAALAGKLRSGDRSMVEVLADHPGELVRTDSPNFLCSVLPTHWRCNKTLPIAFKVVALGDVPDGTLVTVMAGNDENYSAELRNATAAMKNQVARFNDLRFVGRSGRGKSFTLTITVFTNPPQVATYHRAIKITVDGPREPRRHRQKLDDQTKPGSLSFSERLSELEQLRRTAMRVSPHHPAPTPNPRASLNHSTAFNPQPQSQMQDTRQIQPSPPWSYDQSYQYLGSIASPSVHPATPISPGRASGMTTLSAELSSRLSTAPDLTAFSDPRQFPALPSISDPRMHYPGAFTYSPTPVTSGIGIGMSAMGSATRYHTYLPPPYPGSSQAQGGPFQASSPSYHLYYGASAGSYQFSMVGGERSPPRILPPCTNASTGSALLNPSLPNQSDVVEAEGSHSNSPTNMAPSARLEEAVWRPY
# Target sequence (Q13951 whole entry, looked up, the tested form may be a part): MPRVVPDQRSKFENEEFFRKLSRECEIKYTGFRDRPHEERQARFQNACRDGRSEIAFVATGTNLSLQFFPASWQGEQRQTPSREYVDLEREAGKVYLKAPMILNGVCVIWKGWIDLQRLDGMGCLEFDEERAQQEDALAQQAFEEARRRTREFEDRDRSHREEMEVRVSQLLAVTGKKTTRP
#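 test system = Cerulean-Runt domain fusion protein, energy donor | probe or stimulus = Venus-CBFb binding partner, 100 nM | incubation = two 1 h room-temperature incubations shielded from light | detection = fluorescence energy transfer, 422 nm excitation, 530/480 nm emission | measure = loss of energy transfer signal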
# Wee1 degr inh = inhibitors of human Wee1 degradation; P30291; HeLa Luc-Wee1K328M stability, luciferase luminescence; 100% = proteasome inhibitor MG132 effect; reporter increase, % at 5 µM; 220,000 tested, 1.2% active; AID 1321;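 active means activation above the mean of all tested compounds plus 3 SD, set per screening run, cut at about 8.8% in these data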;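 further: cells exposed to compound for 20 h before luminescence read; 0% = DMSO alone and 100% = MG132 at 30 µM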
# Runt-SMMHC FRET = blocks binding of human RUNX1 Runt domain to CBFb-SMMHC; Cerulean-Runt/Venus-CBFb-SMMHC FRET ratio 530/480, 1 h; inhibition, % at 20 µM; 220,000 tested, 0.74% active;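 active means mean inhibition across duplicate retests at 20 µM reaching about 50%, limit read from the data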;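 further: 0% = DMSO wells and 100% = wells with excess untagged CBFb-SMMHC; inhibitors lower the FRET ratio by blocking Runt binding to CBFb-SMMHC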
# AI-2 QS modul = Vibrio harveyi AI-2 quorum sensing modulation | Vibrio harveyi JMH597 AI-2 luminescence/OD600 ratio, 9 h; stronger effect = lower value; strain lacks LuxN and CqsS sensors; 0 = neutral-control median | activity change, % at 7.5 µM | 300,000 tested, 0.4% active; in the data active means activity change below about -75%, passing the limit was not always enough; inconclusive means no clear call, values can overlap the other calls;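 further: luminescence divided by OD600 gain over 9 h not by final OD600 alone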
# KLK7 zymogen act = activates the human kallikrein-7 zymogen; P49862; purified proKLK7, EDANS-DABCYL substrate fluorescence; 100% is mature enzyme control, 0% vehicle; activation, % at 7 µM; 370,000 tested, 0.9% active; AID 652039;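 active means activation above the mean of all tested compounds plus 3 SD, computed per campaign excluding outliers beyond control limits, cut at about 13% in these data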
# RanGTP-Imp inh = inhibitors of RanGTP-importin-beta interaction, primary screen, biochemical, FRET, CFP-Ran, YFP-importin-beta, homogeneous. cell-free CFP-Ran/YFP-importin-beta FRET ratio. inhibition, % (no concentration beside the values). 300,000 tested, 1.1% active;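 active means more than half of the replicate wells show a fall in the fluorescence ratio signal beyond about 16%, limit read from the data, passing the limit was not always enough; inconclusive means exactly half of the replicate wells pass the set limit; inactive means fewer than half of replicates pass the limit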;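 further: 0% = DMSO wells and 100% = Ran loaded with GDP instead of GTP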
# Starred values were filed as active, the others as inactive; u = inconclusive; x = no result given. In the library only some 2.9% were active in any assay of this set; here they are far more common.
SMILES,Runt-CBFb FRET,Wee1 degr inh,Runt-SMMHC FRET,AI-2 QS modul,KLK7 zymogen act,RanGTP-Imp inh
CC(C)c1ccc(OCC(=O)NNC(=O)c2cnccn2)cc1,1.7,4.2,-0.2,-82.9*,0.0,4.0
Cc1nc(CC(=O)c2ccc(O)c(C)c2O)cs1,1.5,0.1,0.3,-2.8,-0.1,1.2
COC(=O)C1=CN(Cc2cccs2)C=C(C(=O)OC)C1c1cccc(Cl)c1,37.0,3.6,85.0*,17.2,-33.9,7.3
COc1ccc(N(CC(=O)Nc2ccc(S(=O)(=O)N3CCCC3)cc2)S(C)(=O)=O)cc1OC,1.3,1.1,-0.2,10.1,0.7,-2.0
N/C(=N\OC(=O)Nc1ccccc1)c1ncc([N+](=O)[O-])s1,1.8,1.3,-0.4,-88.1*,0.1,0.7
CCOC(=O)CN=C/C(C(C)=O)=C(/C)O,0.6,-0.1,0.0,16.1,0.2,62.7*
CCOC(=O)c1c(NC(=O)CSc2nc3cc(Cl)ccc3c(=O)n2Cc2ccco2)sc(C(=O)N(C)C)c1C,-4.8,-2.1,2.5,22.9,-0.1,u
O=C(c1ccco1)N1CCN(C2CN(Cc3cn(Cc4ccccc4C(F)(F)F)nn3)S(=O)(=O)C2)CC1 (configuration not stated),x,x,x,x,-0.3,x
N#C/C(=C\c1c(Oc2ccccc2F)nc2ccccn2c1=O)C(=O)NC1CCS(=O)(=O)C1 (configuration not stated),x,x,x,18.6,7.9,127.8*
CCCC(=O)Nc1ccc(S(=O)(=O)N2CCCC2)cc1,-0.7,0.8,0.2,-13.1,0.2,-0.4
CCn1ncc(Br)c1C(=O)Nc1sc2c(c1C(N)=O)CCC2,3.5,2.0,-3.4,13.2,1.8,46.8*
Cc1ccc(N=Nc2c(=O)[nH]n3c(C)cc(C)nc23)cc1,0.1,10.8*,-13.2,0.7,0.2,-12.0
CCOCCCn1c(=NC(C)=O)c(C(=O)OCC)cc2c(=O)n3ccccc3nc21,51.7*,-4.4,63.3*,0.1,2.3,77.4*
N#CC1=C(N)C(C#N)(C#N)[C@H](c2cccnc2)[C@H]2CN(C(=O)OCc3ccccc3)CC=C12,12.9,2.6,7.2,20.3,7.9,12.5
Cc1ccc(/C=N/Nc2ccc(C(=O)O)cc2)s1,5.6,-3.3,-2.7,-94.7*,1.6,5.4
Cc1ccc2oc(=O)c3cc(C(=O)NCCN4CCN(C)CC4)sc3c2c1,1.7,10.4*,-0.5,-30.5,-0.3,26.5*
CN(C)c1ccc(N=Nc2cccc3ccoc23)cc1,-7.2,9.0*,-9.5,-1.5,-0.3,-5.5
CC(CCc1ccccc1)NC(=O)/C=C/c1ccccc1 (configuration not stated),-2.4,0.0,-3.1,10.6,0.4,0.8
COC(=O)c1ccc(OCCOc2ccccc2C)cc1,x,x,x,11.0,0.0,2.7
C[C@@H]1CN([C@@H](C)CO)C(=O)c2cc(NS(C)(=O)=O)ccc2O[C@@H](C)CCCCO[C@H]1CN(C)Cc1ccc2c(c1)OCO2,x,x,x,x,-0.3,x
COc1cc2c3nnc(-c4ccc(F)cc4)c-3cn(Cc3ccccc3)c2cc1OC,-0.3,2.0,20.8,69.0,29.2*,-182.6
CCc1ccc(-n2c(SCC(=O)Nc3ccc(C(=O)O)cc3)nnc2-c2ccncc2)cc1,-0.8,-1.8,-0.8,16.5,-0.5,0.3
CC(=O)c1c(N2CCN(c3cccc(Cl)c3)CC2)nc(=S)n(-c2ccccc2)c1C,6.4,0.9,7.7,-7.7,-0.2,46.4*
O=C(NCC1CCN(C(=O)C(=O)c2cccs2)CC1)c1cccnc1,x,x,x,x,0.6,x
Cc1cnc2c(N)cc(C)c(C)c2c1,x,x,x,x,1.0,x
SMILES,Runt-CBFb FRET,Wee1 degr inh,Runt-SMMHC FRET,AI-2 QS modul,KLK7 zymogen act,RanGTP-Imp inh
O=C(C1CCCN(Cc2ccccc2Br)C1)N1CCCCC1 (configuration not stated),-107.3,10.5*,1.1,10.0,0.1,0.0
O=C(NCc1ccccn1)C(=O)C1C(=O)Nc2ccccc21 (configuration not stated),0.8,9.5*,-0.7,28.9,0.1,-4.4
CCOCCCn1c(=N)c(C(=O)Nc2cc(C)on2)cc2c(=O)n3ccccc3nc21,x,-0.5,x,x,x,x
CC(=O)Nc1ccc(C2=NN(c3ccccc3)C(c3cccs3)C2)cc1 (configuration not stated),22.8,-1.8,54.6*,22.7,-45.8,1.0
CCCOC(=O)c1ccc(NC(=O)c2ccccc2OC)cc1,-3.8,-2.4,-0.4,6.0,-0.1,-2.9
O=C1C2CCCN2C(c2ccco2)N1c1ccc(F)cc1 (configuration not stated),-0.4,10.0*,0.8,-1.3,0.0,-0.3
O=C(CN1C(=O)NC2(CCCC2)C1=O)Nc1ccc(Cl)c(C(F)(F)F)c1,x,x,x,11.8,0.1,-3.2
N#CC(C#N)=C1C=C2C=C(N3CCOCC3)CCC2CC1 (configuration not stated),19.9,-0.4,86.5*,22.9,4.8,-1.6
COC(=O)CCc1c(C)c(C#N)c2nc3ccccc3n2c1N1CCCC1,13.4,7.7,61.6,25.3,0.2,17.2*
COCCn1c(C)cc(C(=O)CSc2nc(C)cc(C)c2C#N)c1C,9.5,0.7,58.5*,40.2,2.7,8.1
COc1ccc(-c2cn3cccnc3n2)cc1NC(=O)C1CCCC1,-0.7,-1.0,4.2,14.9,2.4,4.6
COC(=O)C1=C(N)Oc2cc(C)n(Cc3cccnc3)c(=O)c2C1c1cccc(OC)c1OC (configuration not stated),-0.6,9.2*,4.9,15.9,-0.5,1.1
Cc1c(Br)c(=O)oc2c(C)c(O)ccc12,48.4,0.1,73.2*,19.4,-2.8,32.8*
CCC(C)(C)NC(=O)C(c1ccccn1)N(C(=O)c1csnn1)c1ccc(C)cc1 (configuration not stated),-2.3,2.3,0.3,15.7,0.5,1.2
O=C(Nc1ccc(Cl)cc1)c1cccs1,0.5,1.3,-7.8,18.8,0.9,5.0
c1ccc2c(c1)COC(CNC1CCCCC1)OC2,-0.3,0.7,3.7,49.1,0.4,x
COc1ccccc1NC(=O)c1c(N=Cc2c(O)ccc3ccccc23)cnn1C,4.9,9.0*,-34.1,-11.5,-0.2,-4.5
COC(=O)c1c(N(S(C)(=O)=O)S(C)(=O)=O)sc2c1CCN(c1ncc(C(F)(F)F)cc1Cl)C2,65.1*,-1.0,79.2*,24.5,-0.1,2.0
O=C(OCc1ccccc1)N1C[C@H](O)[C@H](O)C[C@@H]1c1c(Cl)cccc1Br,x,x,x,x,0.2,x
Cc1ncc(CO)c(/C=N/NC(=O)c2ccoc2C)c1O,x,x,x,x,-65.0,x
Cc1cccc(NC(=O)c2ccc([N+](=O)[O-])o2)c1C,-0.9,-0.1,0.7,23.2,0.3,4.7
CCc1nc(SCC(=O)c2ccc3c(c2)OCCO3)c2ccccc2n1,29.2,3.5,55.8*,22.3,-1.0,11.6
CC(C)CC(NC(N)=O)C(=O)NCCc1ccc(Cl)cc1 (configuration not stated),-0.7,10.6*,2.3,7.4,0.4,4.0
Cc1nn(C)c2ncc(C(=O)c3cc(F)ccc3O)cc12,2.7,5.5,1.0,11.9,0.2,1.0
CCOC(=O)Cn1c(=NC(=O)CSC(C)=O)sc2cc(OC)ccc21,1.6,0.1,-2.6,16.5,-0.8,4.4
CN(C)c1ccc(/C=C/c2ccc3ccccc3[n+]2C)cc1,1.1,-4.3,3.3,-92.4*,-0.2,-4.3
